{
  "source": "paper PMC6226371",
  "about": "(Journal of medicinal chemistry, 2018)",
  "key": {"[1]": {"target": "T1, hMC4R (Homo sapiens, UniProt P32245)", "type": "cell-based"}, "[2]": {"target": "T1, hMC4R", "assay": "PRESTO-Tango β-arrestin2 recruitment assay, HTLA cells transfected with hMC4R", "type": "cell-based"}, "[3]": {"target": "T1, hMC4R", "assay": "AlphaScreen cAMP Schild analysis, inhibition of NDP-MSH agonist stimulation", "type": "cell-based", "details": "antagonism of NDP-MSH, pA2 = −log(Ki)", "how_it_was_run": "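HEK293 cells stably expressing Flag-tagged hMC4R (calcium phosphate transfection, G418 selection), lifted with Versene, 10,000 cells/well in HBSS stimulation buffer (0.5 mM IBMX, 5 mM HEPES, 0.1% BSA, pH 7.4).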"}, "[4]": {"target": "mMC4R-NanoLuc and mMC4R-HaloTag homodimer (Mus musculus, UniProt P56450)", "assay": "NanoBRET ligand-induced response of the mMC4R homodimer", "type": "cell-based"}, "[5]": {"target": "human melanocortin-4 receptor (hMC4R-Flag) (human) (UniProt P32245)"}, "[6]": {"system": "hMC4R", "details": "1 µM, not significant; cited from earlier work"}},
  "note": "Like-named read-outs stand apart in the source and are kept apart here.",
  "data": [
    {"compound": "CC(=O)N[C@@H](Cc1c[nH]cn1)C(=O)N[C@H](Cc1ccc2ccccc2c1)C(=O)N[C@@H](CCCNC(=N)N)C(=O)N[C@@H](Cc1c[nH]c2ccccc12)C(=O)N1CCC[C@H]1C(=O)NCC(=O)N1CCC[C@H]1C(=O)NCC(=O)N1CCC[C@H]1C(=O)NCC(=O)N1CCC[C@H]1C(=O)NCC(=O)N1CCC[C@H]1C(=O)NCC(=O)N1CCC[C@H]1C(=O)NCC(=O)N[C@@H](Cc1c[nH]cn1)C(=O)N[C@H](Cc1ccccc1)C(=O)N[C@@H](CCCNC(=N)N)C(=O)N[C@@H](Cc1c[nH]c2ccccc12)C(N)=O", "note": "[CJL-1–63]", "values": [
      {"measurement": "cAMP pharmacology", "setting": "[1]; hMC4R", "result": "single digit nanomolar potent agonists"}
    ]},
    {"compound": "CC(=O)NCCCOCCOCCOCCCNC(=O)COCC(=O)N[C@@H](Cc1c[nH]cn1)C(=O)N[C@H](Cc1ccccc1)C(=O)N[C@@H](CCCNC(=N)N)C(=O)N[C@@H](Cc1c[nH]c2ccccc12)C(N)=O", "note": "[CJL-1–116]", "values": [
      {"measurement": "EC50", "setting": "[1]", "result": "2 ± 0.3", "unit": "nM"},
      {"measurement": "EC50", "setting": "[2]", "result": "140 ± 70", "unit": "nM"},
      {"measurement": "fold increase in β-arrestin recruitment potency compared to CJL-1–14", "setting": "[2]; hMC4R", "result": "< 3", "unit": "fold"}
    ]},
    {"compound": "CC(=O)N[C@@H](Cc1c[nH]cn1)C(=O)N[C@H](Cc1ccc2ccccc2c1)C(=O)N[C@@H](CCCNC(=N)N)C(=O)N[C@@H](Cc1c[nH]c2ccccc12)C(=O)NCCCOCCOCCOCCCNC(=O)COCC(=O)NCCCOCCOCCOCCCNC(=O)COCC(=O)N[C@@H](Cc1c[nH]cn1)C(=O)N[C@H](Cc1ccccc1)C(=O)N[C@@H](CCCNC(=N)N)C(=O)N[C@@H](Cc1c[nH]c2ccccc12)C(N)=O", "note": "[CJL-5–74]", "values": [
      {"measurement": "cAMP pharmacology", "setting": "[1]; hMC4R", "result": "single digit nanomolar potent agonists"}
    ]},
    {"compound": "Ac-His-DNal(2ʹ)-Arg-Trp-NH2 [CJL-1–80]", "values": [
      {"measurement": "cAMP signaling, % of maximal signal at 10 µM compared to control NDP-MSH maximal signal", "setting": "[1]; hMC4R, at 10 µM", "result": 50, "unit": "%"},
      {"measurement": "pA2 (Schild analysis)", "setting": "[3]", "result": "7.82±0.03"},
      {"measurement": "change in BRET signal from basal levels", "setting": "[4]; 10^−5, 10^−7 and 10^−9 M", "result": "no significant changes"},
      {"measurement": "β-Arrestin recruitment, % of maximal signal at 10 µM compared to control NDP-MSH maximal signal", "setting": "[2]; hMC4R", "result": 30, "unit": "% at 10 µM"},
      {"measurement": "β-Arrestin recruitment, % of maximal signal at 10 µM compared to control NDP-MSH maximal signal", "setting": "[2]; hMC4R, listed as Ac-His-DNal(2ʹ)-Arg-Trp-NH2", "result": 30, "unit": "%"}
    ]},
    {"compound": "MTII (peptide)", "values": [
      {"measurement": "cAMP signaling EC50 (AlphaScreen, HEK293 cells stably expressing hMC4R)", "setting": "[5]", "result": 0.03, "unit": "nM"}
    ]},
    {"compound": "NDP-MSH (peptide)", "values": [
      {"measurement": "cAMP signaling EC50 (AlphaScreen, HEK293 cells stably expressing hMC4R)", "setting": "[5]", "result": 0.06, "unit": "nM"}
    ]},
    {"compound": "α-MSH [reference compound]", "values": [
      {"measurement": "decrease of mean BRET signal compared to basal BRET signal", "setting": "[6]", "result": "approximately 20%"},
      {"measurement": "reduction in BRET signal compared to basal signal", "setting": "[4]; ligand at 10 µM", "result": 15, "unit": "%"}
    ]}
  ]
}
